Converted amounts (≈) assume the structure as drawn.
Tests used:
[1] = biological target: Human immunodeficiency virus type 1 integrase (Human immunodeficiency virus 1) (UniProt Q7ZJM1); assay: Ratio of IC50 for pseudotype HIV1 integrase strand transfer activity in presence of 40% human serum albumin to IC50 for pseudotype HIV1 integrase strand transfer activity
Method in brief: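 Single-round assay with a self-inactivating pseudotyped HIV (PHIV) lentiviral luciferase vector. CIP4 cells (2 × 10^4/well) were infected with enough PHIV to give about 50,000 relative light units. Cells were incubated 2 days with compound at varying concentrations, with or without 40% human serum albumin. Infection was read as luciferase luminescence (Steady-Glo). Serum shift is the IC50 with albumin divided by the IC50 without.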

[2] = system: Human immunodeficiency virus type 1 integrase (Human immunodeficiency virus 1), Q7ZJM1 [Q148K]; assay: (§1) Inhibition of pseudotype HIV1 integrase Q148K mutant strand transfer activity in HIV1 infected human CIP4 cells assessed as ratio of IC50 for pseudotype HIV1 integrase Q148K mutant strand transfer activity to IC50 for pseudotype HIV1 integrase strand transfer activity after 2 days by luciferase reporter gene assay; type: cell-based
[3] = system: Human immunodeficiency virus type 1 integrase (Human immunodeficiency virus 1), Q7ZJM1 [G140S,Q148H]; assay: as §1, with “G140S/Q148H double” for “Q148K”; type: cell-based
[4] = Cytotoxicity against human CIP4 cells; type: cell-based
[5] = Total clearance in iv or po dosed beagle dog after 24 hrs by LC-MS/MS analysis; type: ADME, organism-based, Canis lupus familiaris; settings: in vivo
[6] = Total clearance in Sprague-Dawley rat at 1 mg/kg, iv or 5 mg/kg, po after 24 hrs by LC-MS/MS analysis; type: ADME, organism-based; settings: in vivo
[7] = Half life in Sprague-Dawley rat at 1 mg/kg, iv or 5 mg/kg, po by LC-MS/MS analysis; type: ADME, organism-based; settings: in vivo
[8] = Oral bioavailability in Sprague-Dawley rat at 5 mg/kg after 24 hrs by LC-MS/MS analysis; type: ADME, organism-based; settings: in vivo
[9] = Half life in iv or po dosed beagle dog by LC-MS/MS analysis; type: ADME, organism-based, Canis lupus familiaris; settings: in vivo
[10] = Oral bioavailability in beagle dog after 24 hrs by LC-MS/MS analysis; type: ADME, organism-based, Canis lupus familiaris; settings: in vivo
[11] = Apparent permeability of compound; type: physicochemical; settings: not told
[12] = Intrinsic aqueous solubility of compound by chemiluminescent nitrogen detection method; type: physicochemical; settings: buffer
[13] = system: Rattus norvegicus; assay: Total clearance in Sprague-Dawley rat at 1 mg/kg, iv or 5 mg/kg, po after 24 hrs by LC-MS/MS analysis relative to hepatic blood flow; type: ADME, organism-based, Liver; settings: in vivo
[14] = system: Canis familiaris; assay: Total clearance in iv or po dosed beagle dog after 24 hrs by LC-MS/MS analysis relative to hepatic blood flow; type: ADME, organism-based, Canis lupus familiaris, Liver; settings: in vivo

Row | SMILES | Ratio IC50 [2] | Ratio IC50 [3] | CC50 [4] [µM] | other results
1 | O=C1c2c(cc3cc(Cc4cccc(Cl)c4F)cnc3c2O)CN2CCCN12 | 0.4 | 2.3 | – | Ratio IC50 [1]: 9
2 | N#Cc1c2c(c(O)c3ncc(Cc4cccc(Cl)c4F)cc13)C(=O)N1CCC[C@H]21 | 216 | 456 | 7.27 | –
3 | NC(=O)c1c2c(c(O)c3ncc(Cc4cccc(Cl)c4F)cc13)C(=O)N1CCC[C@@H]1C2 | 0.6 | 0.4 | 21.1 | –
4 | N#Cc1c2c(c(O)c3ncc(Cc4cccc(Cl)c4F)cc13)C(=O)N1CCCC[C@H]21 | 8.8 | 17 | 7.05 | –
5 | N#Cc1c2c(c(O)c3ncc(Cc4cccc(Cl)c4F)cc13)C(=O)N1CCCC[C@@H]21 | 17 | 93 | 3.36 | –
6 | N#Cc1c2c(c(O)c3ncc(Cc4cccc(Cl)c4F)cc13)C(=O)N1CCCN1C2 | 1.3 | 8 | – | Ratio IC50 [1]: 188
7 | N#Cc1c2c(c(O)c3ncc(Cc4cccc(Cl)c4F)cc13)C(=O)N1CCC[C@@H]1C2 | 0.8 | 1.5 | 12.8 | –
8 | Cn1c(=O)c(C(=O)NCCO)c(O)c2ncc(Cc3ccc(F)cc3)cc21 | 40 | – | – | –
9 | NC(=O)c1c2c(c(O)c3ncc(Cc4cccc(Cl)c4F)cc13)C(=O)N1CCCC[C@@H]21 | 0.1 | 3.7 | 5.18 | –
10 | N#Cc1c2c(c(O)c3ncc(Cc4cccc(Cl)c4F)cc13)C(=O)N1CCC[C@@H]21 | 31 | 131 | 1.83 | –
11 | NC(=O)c1c2c(c(O)c3ncc(Cc4cccc(Cl)c4F)cc13)C(=O)N1CCCC[C@H]21 | 1.4 | 2.8 | 24.4 | clearance [5]: 2.8 mL/min/kg; clearance [6]: 1.4 mL/min/kg; half-life [7]: 7.2 h; bioavailability [8]: 2%; half-life [9]: 11.8 h; bioavailability [10]: 14%; Papp [11]: 6 ×10⁻⁶ cm/s; solubility [12]: 25 µM (≈ 11 µg/mL); CL [13]: 2%; CL [14]: 5%
12 | O=C(NCc1ccc(F)cc1)c1cn2c(c(O)c1=O)C(=O)N1CCCO[C@H]1C2 | 2.4 | – | – | –
13 | NC(=O)c1c2c(c(O)c3ncc(Cc4cccc(Cl)c4F)cc13)C(=O)N1CCC[C@H]1C2 | 0.6 | 2.6 | 36.8 | –
14 | N#Cc1c2c(c(O)c3ncc(Cc4cccc(Cl)c4F)cc13)C(=O)N1CCC[C@H]1C2 | 1.4 | 2.8 | 50 | –
